The values below come from publication PMC6605687 (The Journal of General Physiology, 2019).

Substitutions are numbered along the chain they refer to. Like-named read-outs stand apart in the source and are kept apart here.

Common to all, as to type: cell-based
The target of one assay is T1, rP2X2 Thr184Val (Rattus norvegicus, UniProt P49653, T184V).
T1 sequence (P49653 1-472 T184V): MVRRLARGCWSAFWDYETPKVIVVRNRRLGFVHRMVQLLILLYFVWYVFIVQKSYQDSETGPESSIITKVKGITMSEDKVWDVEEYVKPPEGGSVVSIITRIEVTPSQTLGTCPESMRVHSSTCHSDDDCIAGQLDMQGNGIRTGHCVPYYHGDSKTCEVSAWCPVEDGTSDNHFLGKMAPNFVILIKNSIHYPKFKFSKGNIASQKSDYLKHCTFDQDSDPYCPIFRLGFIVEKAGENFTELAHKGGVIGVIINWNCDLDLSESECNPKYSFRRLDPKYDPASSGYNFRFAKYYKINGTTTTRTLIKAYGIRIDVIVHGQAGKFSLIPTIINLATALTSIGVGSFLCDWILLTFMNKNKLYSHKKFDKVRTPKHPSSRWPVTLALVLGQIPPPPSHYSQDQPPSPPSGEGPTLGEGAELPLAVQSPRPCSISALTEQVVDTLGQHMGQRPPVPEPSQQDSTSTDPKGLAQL
Nature of the assay: Two-electrode voltage clamp, oocytes expressing rP2X2 Thr184Val. The method in brief:
(§1)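 Mutations were made by site-directed mutagenesis. Xenopus oocytes were injected with rP2X2 mRNA and incubated in L-15 at 18°C. Two-electrode voltage clamp was done 1–2 days later at −40 mV under ND96 perfusion (pH 7.4). ATP concentration-response currents were normalised and fitted to a one-component Hill equation for EC50 and Hill coefficient. Results are mean ± SEM, tested by one-way ANOVA with Dunnett's test against WT.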
(In general: In two-electrode clamp one electrode senses voltage and the other passes current.)

The target of a further assay is T2, rP2X2 Lys71Arg (Rattus norvegicus, UniProt P49653, K71R).
T2 sequence (P49653 1-472 K71R): T1 sequence (P49653 1-472 T184V) with K71R, V184T
Briefly: Two-electrode voltage clamp, oocytes expressing rP2X2 Lys71Arg. The method in brief:
as §1

A further assay concerns the target T3, rP2X2 Lys308Gln (Rattus norvegicus, UniProt P49653, K308Q).
T3 sequence (P49653 1-472 K308Q): T1 sequence (P49653 1-472 T184V) with V184T, K308Q
Nature of the assay: Two-electrode voltage clamp, oocytes expressing rP2X2 Lys308Gln. The method in brief:
as §1

In another assay the target is T4, rP2X2 Lys69Gln (Rattus norvegicus, UniProt P49653, K69Q).
T4 sequence (P49653 1-472 K69Q): T1 sequence (P49653 1-472 T184V) with K69Q, V184T
Nature of the assay: Two-electrode voltage clamp, oocytes expressing rP2X2 Lys69Gln. To be noted: for EC50: EC50, Lys69Gln. The method in brief:
as §1

The target in the next assay is T5, rP2X2 Lys69Arg (Rattus norvegicus, UniProt P49653, K69R).
T5 sequence (P49653 1-472 K69R): T1 sequence (P49653 1-472 T184V) with K69R, V184T
Nature of the assay: Two-electrode voltage clamp, oocytes expressing rP2X2 Lys69Arg.

The term EC50 denotes the concentration at which the effect is half-maximal. Read a low EC50 as an effect from little substance. `Nc1ncnc2c1ncn2[C@@H]1O[C@H](COP(=O)(O)OP(=O)(O)OP(=O)(O)O)[C@@H](O)[C@H]1O` [ATP, Adenosine 5′-triphosphate]: the EC50 on rP2X2 Thr184Val is 3.2 mM; at rP2X2 Lys71Arg it was 0.37 ± 0.04 mM; on rP2X2 Lys308Gln, 5.8 mM; on rP2X2 Lys69Gln it was above 5 mM; on rP2X2 Lys69Gln (mean ± SEM) it was 16.6 mM; at rP2X2 Lys69Arg, above 5 mM. In addition, on rP2X2 Lys69Arg (mean ± SEM), the EC50 was 6 mM. Moreover, the “Fold increase in EC50 (reduction in sensitivity), Thr184Val versus WT” value on rP2X2 Thr184Val (Thr184Val compared with WT) came out at 100 fold. In addition, the “nH (Hill coefficient)” value on rP2X2 Lys69Gln (Lys69Gln) is on record as 2.4 ± 0.1.
